Drawing on ChEMBL document CHEMBL4513216, “Probing the Open Global Health Chemical Diversity Library for Multistage-Active Starting Points for Next-Generation Antimalarials” (ACS Infect Dis, 2020), this text covers cytotoxicity for 97 compounds.

The data set is described as follows: Toxicity liver stage against HepG2, at 10uM. Type of data set: cell-based. Also on record: test concentration 10 uM, cell line HepG2-A16-CD81EGFP. As to conditions: human, HepG2-A16-CD81EGFP cells; read-out: INHIBITION
In outline:
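Uninfected HepG2-A16-CD81EGFP cells, 3 × 10^3 per well, 1536-well, plated on prespotted compound at 10 μM final, parasite-free screening media added to match infected plates; puromycin 10 μM positive, DMSO 0.5% negative; run in parallel with 48 h PbLuc assay at 37 °C, 5% CO2; viability by CellTiter-Glo luminescence, normalized to controls.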
For `COCC(=O)NC[C@H]1C[C@@H]2CCN1C[C@@H]2c1cc(-c2cccs2)nn1C`, the cytotoxicity at 10 µM stood at 1.23%.

Regarding `CC(=O)N1CC[C@H]2CC(=O)N(Cc3ccc4c(c3)OCO4)CC[C@H]2C1`, the cytotoxicity at 10 µM is -3.91%.

As for `CCSc1nnc(CCNC(=O)OC(C)(C)C)o1`, the cytotoxicity at 10 µM was -25.9%.

Turning to `NC(=O)Cc1ccc(OCc2noc(C(=O)N3CCCC3)n2)cc1`, the cytotoxicity at 10 µM is -13.6%.

With `NC(=O)c1c(SCCN2CCCCC2)sc2c(O)cc(=O)[nH]c12`, the cytotoxicity at 10 µM is -13.7%.

Consider `COC(=O)NCCCn1ccnc1-c1ccccc1`, for which the cytotoxicity at 10 µM was -2.27%.

Consider `Cn1c(C(F)(F)F)nn(CCNC(=O)c2nc3ccccc3s2)c1=O`, for which the cytotoxicity at 10 µM is 1.79%.

In the case of `CN(C)CC1CSCCCN1S(=O)(=O)c1ccc(C(F)(F)F)cc1` (configuration not stated), the cytotoxicity at 10 µM is -6.71%.

Consider `CCN1CC[C@@]2(C(=O)N(C)C)CCN(C(=O)NC(C)C)CC[C@@H]12`, for which the cytotoxicity at 10 µM was -15.2%.

As for `c1cc(CN2CCC3(CC2)COC(COCC2CC2)C3)co1` (configuration not stated), the cytotoxicity at 10 µM was -4.19%.

For the compound `O=C(NCC1CC1)C1CCC2(CN(C(=O)c3ccno3)C2)O1` (configuration not stated), the cytotoxicity at 10 µM was -138%.

As to `O=C(C1CCC2(CCN(c3nncs3)CC2)C1)N1CCCC1` (configuration not stated), the cytotoxicity at 10 µM stood at 9.43%.

As for `Cc1occc1C(=O)N1CC[C@@H]2[C@@H](CO[C@H]2CNS(C)(=O)=O)C1`, the cytotoxicity at 10 µM was determined as 11.3%.

For the compound `O=C1NC2(CCN(C(=O)c3ccnnc3)CC2)CC1c1ccccc1` (configuration not stated), the cytotoxicity at 10 µM was -113%.

For `COCCN1C[C@@H]2OCCN(c3ccnc(N(C)C)n3)[C@@H]2C1`, the cytotoxicity at 10 µM was -118%.

In the case of `Cn1ccnc1CN1CCC2(CC1)CC(Nc1ccccn1)CO2` (configuration not stated), the cytotoxicity at 10 µM was -7.97%.

Regarding `COc1cc(C2SCC(=O)Nc3[nH]ncc32)cc(OC)c1OC` (configuration not stated), the cytotoxicity at 10 µM stood at 8.49%.

Regarding `Cc1ncnc2c1CCN(c1cc(C(F)(F)F)ncn1)CC2`, the cytotoxicity at 10 µM was -2.96%.

Turning to `Cc1nc(CN2CCCn3c(nc(Cn4ccnc4)cc3=O)C2)cs1`, the cytotoxicity at 10 µM is -5.67%.

As to `Cc1c(S(=O)(=O)NC2CC2)cc2c(C)cc(=O)n3c2c1CCC3`, the cytotoxicity at 10 µM was -1.95%.

`Cc1ccc2c(c1)c(C)cc(=O)n2CCCN`: the cytotoxicity at 10 µM stood at 1.14%.

Regarding `Cc1cc(N2CCC(O)(CN(C)C(=O)CCN)CC2)c2cnccc2n1`, the cytotoxicity at 10 µM was -3.3%.

As for `O=C(c1cc(C2CC2)n[nH]1)N1C[C@H]2CC[C@](O)(c3ccccc3F)[C@H]2C1`, the cytotoxicity at 10 µM came to 7.66%.

For the compound `CC1CCc2nn(CCNC(=O)c3ccco3)c(=O)cc2C1` (configuration not stated), the cytotoxicity at 10 µM was found to be 9.15%.

Take `COCC(=O)N1CCC(c2cc(-c3ccc(C)cc3)n[nH]2)C1` (configuration not stated): the cytotoxicity at 10 µM was -3.39%.

Take `CN1CCC2(Cc3ccccc3CN(C(=O)c3ccc(Cl)cc3)C2)C1` (configuration not stated): the cytotoxicity at 10 µM was -3.12%.

Consider `COCCNC(=O)CCNc1ccc(Cl)cn1`, for which the cytotoxicity at 10 µM was -5.22%.

For `CCOCC(=O)Nc1cc(-n2nnnc2C2CC2)ccc1F`, the cytotoxicity at 10 µM is -4.28%.

In the case of `CCCN(Cc1nnnn1C1CC1)CC1COc2ccccc2O1` (configuration not stated), the cytotoxicity at 10 µM worked out at 2.04%.

Take `COc1ccccc1C(C)(C)NC(=O)Nc1ccc(F)c(C(N)=O)c1`: the cytotoxicity at 10 µM is -145%.

Regarding `COc1ccc(CCNC(=O)C2CCOC2)c(Cl)c1` (configuration not stated), the cytotoxicity at 10 µM was -2.27%.

On to `CC(NC(=O)Nc1cccnc1N1CCOCC1)c1ccncc1` (configuration not stated), for which the cytotoxicity at 10 µM turned out to be 5.28%.

For `Cc1noc(C)c1CN1CCCC1C(=O)OCc1ccccc1` (configuration not stated), the cytotoxicity at 10 µM was found to be 3.23%.

On to `CC(CS(C)(=O)=O)N(C)C(=O)NCCCc1ccc(Cl)cc1` (configuration not stated), for which the cytotoxicity at 10 µM worked out at 1.8%.

In the case of `CCn1nc2c(cc1=O)CN(CCOc1ccc(C#N)cc1)CC2`, the cytotoxicity at 10 µM was -3.73%.

For the compound `OC(CNCCn1cccn1)COc1ccc(F)cc1` (configuration not stated), the cytotoxicity at 10 µM was -16.6%.

With `CCCc1nc(C)c(C(=O)NS(=O)(=O)c2cccnc2)s1`, the cytotoxicity at 10 µM was -5.8%.

As for `CC(C)c1nc(CN2CCN(C(=O)Cc3ccccc3Cl)CC2)no1`, the cytotoxicity at 10 µM was -1.96%.

Regarding `O=C(NCC(F)(F)F)C1CSCN1S(=O)(=O)c1cccc(F)c1` (configuration not stated), the cytotoxicity at 10 µM is 18.7%.

Take `O=C(Nc1ccnn1C1CCCC1)c1ccc(NC2CC2)nc1`: the cytotoxicity at 10 µM is 4.75%.

With `COCCCNC(=O)CN1CCOC(c2ccccc2)C1` (configuration not stated), the cytotoxicity at 10 µM was found to be 18.6%.

As for `Cc1cccc(C)c1OCCNC(=O)CNC(=O)C1CCCC1`, the cytotoxicity at 10 µM was -122%.

For the compound `COCCN(Cc1ccco1)Cc1nc(-c2ccc(C)c(F)c2)no1`, the cytotoxicity at 10 µM was found to be 3.68%.

On to `Cc1cc(CS(=O)(=O)N(C)C(C)c2ccc(F)cc2)on1` (configuration not stated), for which the cytotoxicity at 10 µM was found to be 6.72%.

As for `CC(O)CN1CCC(CN(C)Cc2ccc(C#N)cc2)CC1` (configuration not stated), the cytotoxicity at 10 µM amounted to 0.788%.

With `O=C(NC1CC1)c1ccccc1NCc1cn2cccnc2n1`, the cytotoxicity at 10 µM is 5.38%.

Regarding `CC(C)CCN1CCN(C(=O)c2c[nH]c(=O)[nH]2)CC1`, the cytotoxicity at 10 µM was -6.49%.

With `CCCNC(=O)CN1CCC(NCc2csc(C(C)C)n2)CC1`, the cytotoxicity at 10 µM was -1.4%.

For `CCn1nc(C(C)C)cc1C(=O)N1CCOc2ccc(OC)cc21`, the cytotoxicity at 10 µM was 9.27%.

For `CCOc1ccc(CN2C(=O)CC(CC)(CC)C2=O)nc1`, the cytotoxicity at 10 µM came out at 5.73%.

Turning to `CCc1ccc(-c2nn3c(nc2=O)-c2ccccc2NC3C(=O)O)cc1` (configuration not stated), the cytotoxicity at 10 µM amounted to 11.2%.

Turning to `CCC(C)NS(=O)(=O)Cc1cccc(NC(=O)C(C)C)c1` (configuration not stated), the cytotoxicity at 10 µM is 5.36%.

On to `CCc1nc2n(n1)CCCC2NC(=O)Nc1ccc(SC)c(F)c1` (configuration not stated), for which the cytotoxicity at 10 µM came out at 5.08%.

With `Cc1ccc(NC(=O)CCc2ccco2)cc1N1CCOC1=O`, the cytotoxicity at 10 µM is -8.43%.

For the compound `Cc1cc(C)n(CC2CCCCN2CC(=O)Nc2cccnc2)n1` (configuration not stated), the cytotoxicity at 10 µM amounted to 6.46%.

On to `OC1(CN2CCC(Oc3cccnc3)CC2)CNCCOC1` (configuration not stated), for which the cytotoxicity at 10 µM amounted to 5.92%.

Consider `CN(Cc1nncn1C)c1nccc(N2CCC(O)CC2)n1`, for which the cytotoxicity at 10 µM is -1.78%.

For the compound `COCCN1CC2(CCC1=O)CCN(Cc1nnc(C)o1)CC2`, the cytotoxicity at 10 µM is -5.81%.

As for `CN(C)c1ccc(-c2ccnc3c2ccn3C)nn1`, the cytotoxicity at 10 µM was found to be 10.9%.

Turning to `O=C(c1coc2ccccc12)N1CCCC(O)(CO)CC1` (configuration not stated), the cytotoxicity at 10 µM was found to be 6.41%.

For `Nc1nnc(SCC(=O)NCC(O)c2ccccc2)s1` (configuration not stated), the cytotoxicity at 10 µM was found to be 12%.

For the compound `CC(C)Oc1cccc(C(=O)Nc2nncs2)c1`, the cytotoxicity at 10 µM was -3.49%.

In the case of `Cn1nccc1C(=O)N1CCCN(CCCc2ccccc2)CC1`, the cytotoxicity at 10 µM is -2.45%.

Consider `Cc1nnc(CN2CCC3(CCC(=O)N(C4CC4)C3)CC2)o1`, for which the cytotoxicity at 10 µM was -6.68%.

As for `CSc1cccc(CC(=O)N[C@@H]2CCNC[C@H]2O)c1`, the cytotoxicity at 10 µM was -1.72%.

Regarding `CN(Cc1nc(-c2cccnc2)no1)C(=O)c1cccn1C`, the cytotoxicity at 10 µM was -2.85%.

In the case of `CCC(=O)Nc1cccc(OCC(=O)N2CC=CC2C(C)C)c1` (configuration not stated), the cytotoxicity at 10 µM was -0.115%.

On to `CCc1cc(C(=O)N2CCC3(CCCN(CCOC)C3=O)C2)cs1` (configuration not stated), for which the cytotoxicity at 10 µM was -146%.

Consider `CCc1ncc(C(=O)N2CCCC(c3nccn3CCOC)C2)cn1` (configuration not stated), for which the cytotoxicity at 10 µM is -0.262%.

Take `Cc1cnc(C)c(-c2cc(O)c3c(c2)CN(Cc2nccs2)CCO3)n1`: the cytotoxicity at 10 µM amounted to 1.69%.

Turning to `COCCCC1CCCCN1Cc1cn2cc(C)ccc2n1` (configuration not stated), the cytotoxicity at 10 µM was 3.21%.

As for `COc1ccc(OCc2nc(C(=O)N3C[C@H](O)[C@@H](N(C)C)C3)co2)cc1`, the cytotoxicity at 10 µM was -1.74%.

Consider `CCOCC(=O)N1C[C@@H](NC(C)=O)[C@H](c2ccc(OC)cc2)C1`, for which the cytotoxicity at 10 µM is -9.44%.

As for `CCc1nc(-c2cccc(C(=O)O)c2)no1`, the cytotoxicity at 10 µM is -10%.

As for `CC(C)c1noc(CN2CCN(C(=O)c3cc(Cl)ccc3F)CC2)n1`, the cytotoxicity at 10 µM is -6.8%.

As for `Cc1ccc(NC2CCN(C(=O)c3ccco3)CC2)nn1`, the cytotoxicity at 10 µM is -14.3%.

Turning to `Cc1ccccc1CNC(=O)C1CCN(Cc2nccn2C)CC1`, the cytotoxicity at 10 µM was -17.9%.

Take `CC(Cn1ccnc1)NC(=O)NCCc1cccs1` (configuration not stated): the cytotoxicity at 10 µM is -3.16%.

As for `CCc1c(C(=O)NC2CCS(=O)(=O)C2)cnn1-c1ccc(C)cc1` (configuration not stated), the cytotoxicity at 10 µM was -5.94%.

For `Cc1nc(C)n(CC2CCCN(CC(=O)NC3CCOCC3)C2)n1` (configuration not stated), the cytotoxicity at 10 µM was -11.8%.

Turning to `COc1cccc(S(=O)(=O)CCN2CCn3c(C)nnc3C2)c1`, the cytotoxicity at 10 µM was -18.7%.

As to `CC(C)NC(=O)Cn1cc(-c2ccccc2)cn1`, the cytotoxicity at 10 µM was -0.577%.

As to `O=C(NCCn1ccnc1)N1CCN(Cc2cccs2)CC1`, the cytotoxicity at 10 µM was -7.49%.

On to `O=C(CCNC(=O)c1ccoc1)Nc1c(F)cccc1F`, for which the cytotoxicity at 10 µM was found to be 1.35%.

For `COC(=O)N1CC2(CCNCC2)c2cc(Cl)ccc21`, the cytotoxicity at 10 µM is 7.71%.

Take `Cc1ccc(C(=O)N2CCc3ccc(=O)n(CCN(C)C)c3CC2)o1`: the cytotoxicity at 10 µM is -2.16%.

On to `CN(C)c1cccc(C(=O)N2CCCC2c2ncc3c(n2)CCNC3)c1` (configuration not stated), for which the cytotoxicity at 10 µM was -9.97%.

Consider `Cc1noc(C)c1CNCC1COCc2c(-c3ccoc3)nnn2C1` (configuration not stated), for which the cytotoxicity at 10 µM worked out at 8.85%.

As to `CN(C)S(=O)(=O)N1C[C@H]2CCC[C@@]2(COc2cccnc2)C1`, the cytotoxicity at 10 µM turned out to be 11.8%.

Consider `CN(C)CC(=O)N1CCc2sc(C(=O)NCC3CC3)cc21`, for which the cytotoxicity at 10 µM turned out to be 1.68%.

In the case of `O=C(NC1CC1)N1CCc2ncnc(-c3ccncc3)c2CC1`, the cytotoxicity at 10 µM was -1.04%.

Take `CCCN1CCC2(CC1)COc1ccccc1S(=O)(=O)N(CC1CC1)C2`: the cytotoxicity at 10 µM was -3.43%.

As to `CCN(CC)CCN1CC[C@H]2OCC[C@@]2(C(=O)N2CCOCC2)C1`, the cytotoxicity at 10 µM was found to be 4.64%.

As for `COc1ccc(CN2CCC3(CC2)CCN(CCN(C)C)C3=O)cc1`, the cytotoxicity at 10 µM was -4.25%.

On to `Cc1cccc(CN2C[C@@H]3COC[C@]3(CNC(=O)c3cccn3C)C2)n1`, for which the cytotoxicity at 10 µM was -5.64%.

For `Cc1nc(CN2CCC3(CCN(c4cnn(C)c4)C3=O)C2)cs1` (configuration not stated), the cytotoxicity at 10 µM came out at 4.15%.

As to `CC(C)n1c(=O)[nH]c2cn(-c3ccc(Br)cc3)c(=O)n21`, the cytotoxicity at 10 µM is 0.843%.
